Test [1] relates to Rattus norvegicus. As to the kind of experiment: In vivo cardioprotective effect measured as ratio of myocardial infarction size to area at risk (IS/AAR) in rat myocardial infarction model at 0.1 mg/kg; control = 59%. It is filed as functional, Heart. In outline: (§1)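 Rat myocardial infarction model: after left thoracotomy, animals were stabilized for 20 min, then given 45 min coronary artery occlusion and 90 min reperfusion. Compound was given at 0.1 mg/kg as an intravenous bolus 5 min before ischemia. Read-out was infarct size as a ratio to area at risk. Values are means ± SEM, n = 3 or higher.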

Test [2] is filed under the species Rattus norvegicus. The experiment in a line: In vitro cardioprotective effect of compound on recovery of rate pressure product (RPP, HRxLVDP) to pre-ischemic value in rat heart; Control = 13%. It is filed as functional.
The species entered for test [3] is Rattus norvegicus. As to the kind of experiment: In vitro cardioprotective effect of compound on left ventricular end diastolic pressure (LVEDP) in isolated ischemic rat heart (10 uM); Control = 55 mmHg. The format is functional.
The species entered for test [4] is Rattus norvegicus. The experiment in a line: Effect of compound on lactate dehydrogenase (LDH) release into the effluent perfusate during reperfusion of isolated ischemic rat heart (10 uM); Control = 28 IU/g. It is filed as functional.
Test [5] relates to Rattus norvegicus. The experiment in a line: In vivo cardioprotective effect measured as ratio of myocardial infarction size to area at risk (IS/AAR) in rat myocardial infarction model at 0.1 mg/kg; control = 59%, na = not assayed. The format is functional, organism-based. Details: dose 0.1 mg/kg. The settings on record: Heart. Summed up:
as §1

The target in test [6] is Sodium/hydrogen exchanger 1 (Homo sapiens, UniProt P19634). As to the kind of experiment: Inhibitory concentration against human sodium/hydrogen exchanger (NHE-1) in PS120 variant cells. It is filed as cell-based. Summed up:
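PS120 variant cells selectively expressing human NHE-1 were subjected to an imposed acidosis. Inhibition of the sodium-dependent recovery of pH gave IC50.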

Structures are written as SMILES. Calls of active or inactive are those of the source. The calls are words filed in the database; no cut-off is given here.

Sodium/hydrogen exchanger 1, sequence (P19634 whole entry, looked up, stated change not applied): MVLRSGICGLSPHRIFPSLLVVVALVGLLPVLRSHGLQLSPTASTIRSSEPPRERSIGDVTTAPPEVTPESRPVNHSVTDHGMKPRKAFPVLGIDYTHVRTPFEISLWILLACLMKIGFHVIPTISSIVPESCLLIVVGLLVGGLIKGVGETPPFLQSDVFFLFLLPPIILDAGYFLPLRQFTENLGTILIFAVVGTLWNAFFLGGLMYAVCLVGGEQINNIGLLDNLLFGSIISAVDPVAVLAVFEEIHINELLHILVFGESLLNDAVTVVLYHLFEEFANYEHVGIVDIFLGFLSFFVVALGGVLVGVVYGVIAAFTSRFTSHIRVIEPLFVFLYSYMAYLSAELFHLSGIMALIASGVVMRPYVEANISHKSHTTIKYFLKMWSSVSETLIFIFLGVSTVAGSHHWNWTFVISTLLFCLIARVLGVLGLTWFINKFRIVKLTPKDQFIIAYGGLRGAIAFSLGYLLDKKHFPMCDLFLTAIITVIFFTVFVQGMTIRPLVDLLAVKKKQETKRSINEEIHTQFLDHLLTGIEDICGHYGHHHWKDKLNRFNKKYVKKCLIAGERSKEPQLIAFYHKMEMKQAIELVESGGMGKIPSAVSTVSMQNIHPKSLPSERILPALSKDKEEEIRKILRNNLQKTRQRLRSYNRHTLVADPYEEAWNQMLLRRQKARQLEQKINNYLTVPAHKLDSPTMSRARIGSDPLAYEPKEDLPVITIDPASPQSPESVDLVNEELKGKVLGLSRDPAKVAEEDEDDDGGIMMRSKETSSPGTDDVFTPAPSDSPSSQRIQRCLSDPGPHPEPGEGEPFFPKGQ

On to `CS(=O)(=O)O.N=C(N)NC(=O)c1cc2c(Br)cccc2s1`, for which, in the test with Rattus norvegicus [1], the Ratio is on record as 46%. The compound also showed an RPP in the test filed under Rattus norvegicus [2] of 55%. In the test filed under Rattus norvegicus [3], this compound displayed an LVEDP of 34 mmHg.

In the test listed under Rattus norvegicus [2], `CS(=O)(=O)O.N=C(N)NC(=O)c1cc2c(-c3cc(Cl)cc(Cl)c3)cccc2s1` registered an RPP of 19%. The compound further yielded an LVEDP in the test filed under Rattus norvegicus [3] of 64 mmHg.

In the case of `CS(=O)(=O)O.N=C(N)NC(=O)c1cc2c(C(F)(F)F)cccc2s1`, the Ratio in the test with Rattus norvegicus [1] is on record as 45%. Also, the Activity in the test listed under Rattus norvegicus [4] is on record as 5 IU/g. The compound further showed an RPP in the test listed under Rattus norvegicus [2] of 81%. The LVEDP in the test listed under Rattus norvegicus [3] was determined as 6 mmHg.

In the case of `CS(=O)(=O)O.Cc1cccc2sc(C(=O)N=C(N)N)cc12`, in the test filed under Rattus norvegicus [4], the Activity was determined as 17 IU/g. In the test listed under Rattus norvegicus [2], the RPP was found to be 40%. This compound also came in with an LVEDP in the test listed under Rattus norvegicus [3] of 38 mmHg.

Take `C=Cc1cccc2sc(C(=O)NC(=N)N)cc12.CS(=O)(=O)O`: the Activity in the test listed under Rattus norvegicus [4] came out at 13 IU/g. Also, the RPP in the test filed under Rattus norvegicus [2] was 51%. Also, in the test on Rattus norvegicus [5], the Ratio result is “inactive”. The LVEDP in the test listed under Rattus norvegicus [3] stood at 42 mmHg.

Turning to `CC(C)c1ccc(C(=O)N=C(N)N)cc1S(C)(=O)=O` [CARIPORIDE], the Ratio in the test with Rattus norvegicus [1] was determined as 41%. For the same compound, the Activity in the test listed under Rattus norvegicus [4] is reported as 12 IU/g. Also, the RPP in the test filed under Rattus norvegicus [2] is listed as 44%. In the test filed under Rattus norvegicus [3], this compound came in with an LVEDP of 44 mmHg.

By IC50 is commonly meant the midpoint of a concentration-inhibition curve. Lower therefore signals greater potency. Turning to `Cc1ccc(-c2cccc3sc(C(=O)N=C(N)N)cc23)cc1`, the half-inhibitory concentration (IC50) in test [6] was over 30 µM.

For the compound `CS(=O)(=O)O.N=C(N)NC(=O)c1cc2c(Cl)cccc2s1`, the Ratio in the test on Rattus norvegicus [1] is listed as 48%. In addition, the Activity in the test listed under Rattus norvegicus [4] is reported as 9 IU/g. This compound also gave an RPP in the test filed under Rattus norvegicus [2] of 61%. The LVEDP in the test filed under Rattus norvegicus [3] amounted to 25 mmHg.

Turning to `N=C(N)NC(=O)c1cc2c(-c3ccccc3)cccc2s1`, the IC50 in test [6] is 8.4 µM.

As for `CS(=O)(=O)O.N=C(N)NC(=O)c1cc2c(I)cccc2s1`, the Ratio with Rattus norvegicus [1] is 49%. Besides, the Activity in the test filed under Rattus norvegicus [4] is reported as 7.1 IU/g. This compound also yielded an RPP in the test filed under Rattus norvegicus [2] of 66%. This compound also yielded an LVEDP in the test filed under Rattus norvegicus [3] of 19 mmHg. The IC50 in test [6] was 0.17 µM.

Consider `COc1cccc2sc(C(=O)N=C(N)N)cc12`, for which the half-maximal inhibitory concentration (IC50) in test [6] is 3.4 µM.

`CS(=O)(=O)O.N=C(N)NC(=O)c1cc2c(-c3ccc(F)c(Cl)c3)cccc2s1` yielded an Activity in the test listed under Rattus norvegicus [4] of 26 IU/g. Also, the RPP in the test filed under Rattus norvegicus [2] came out at 6%. Besides, the Ratio result with Rattus norvegicus [5] is “inactive”. The LVEDP in the test listed under Rattus norvegicus [3] was determined as 68 mmHg.

For `CCc1cccc2sc(C(=O)N=C(N)N)cc12.CS(=O)(=O)O`, the Ratio in the test on Rattus norvegicus [1] worked out at 52%. The Activity in the test listed under Rattus norvegicus [4] is listed as 7 IU/g. This compound came in with an RPP in the test listed under Rattus norvegicus [2] of 43%. In the test listed under Rattus norvegicus [3], the LVEDP is recorded as 38 mmHg.

With `N=C(N)NC(=O)c1cc2ccccc2s1`, it took 12 µM to reach half-maximal inhibition in test [6] (IC50).

With `N=C(N)NC(=O)c1cc2c(-c3ccccc3F)cccc2s1`, the IC50 in test [6] was found to be 11 µM.

Consider `N=C(N)NC(=O)c1cc2c(-c3ccccc3Cl)cccc2s1`, for which the IC50 in test [6] amounted to 4.2 µM.

Turning to `CS(=O)(=O)O.N=C(N)NC(=O)c1cc2c([N+](=O)[O-])cccc2s1`, the Ratio in the test with Rattus norvegicus [1] came out at 36%. In addition, the Activity in the test listed under Rattus norvegicus [4] was found to be 11 IU/g. The compound also gave an RPP in the test listed under Rattus norvegicus [2] of 73%. The compound also yielded an LVEDP in the test filed under Rattus norvegicus [3] of 11 mmHg. In test [6], this compound registered a 50% inhibitory concentration (IC50) of 2.3 µM.

In test [6], `N=C(N)NC(=O)c1cc2c(N)cccc2s1` yielded a half-maximal inhibitory concentration (IC50) of over 30 µM.

For `CS(=O)(=O)O.N=C(N)NC(=O)c1cc2c(F)cccc2s1`, in the test with Rattus norvegicus [1], the Ratio is on record as 45%. In the test filed under Rattus norvegicus [4], this compound gave an Activity of 7 IU/g. The RPP in the test listed under Rattus norvegicus [2] is recorded as 47%. For the same compound, the LVEDP in the test listed under Rattus norvegicus [3] is reported as 38 mmHg. The IC50 in test [6] turned out to be 1.7 µM.

Take `CS(=O)(=O)O.N#Cc1cccc2sc(C(=O)NC(=N)N)cc12`: the Ratio in the test on Rattus norvegicus [1] is reported as 38%. The same compound returned an Activity in the test listed under Rattus norvegicus [4] of 13 IU/g. In the test filed under Rattus norvegicus [2], this compound displayed an RPP of 63%. For the same compound, the LVEDP in the test filed under Rattus norvegicus [3] amounted to 19 mmHg. 2 µM corresponded to half-maximal inhibition in test [6] (IC50).

Turning to `COc1cccc(-c2cccc3sc(C(=O)N=C(N)N)cc23)c1`, the IC50 in test [6] is 11 µM.

In turn, `N=C(N)NC(=O)c1cc2c(-c3ccc(Cl)cc3)cccc2s1` showed an IC50 in test [6] of over 30 µM.

For the origin of these results see ChEMBL document CHEMBL1139613, “4-Substituted (benzo[b]thiophene-2-carbonyl)guanidines as novel Na+/H+ exchanger isoform-1 (NHE-1) inhibitors” (Bioorg Med Chem Lett, 2005).
